Experimental data published in ChEMBL document CHEMBL5661972, “In vitro biological activity of a novel small-molecule inhibitor of polo-like kinase 1” (Mol Cancer Ther, 2007).
Activity calls are given as the source filed them. No cut-off for these calls is given here.

Key:
[1] = molecular target: Mitogen-activated protein kinase 14 (Homo sapiens, UniProt Q16539); experiment: Inhibition of p38alpha (unknown origin)
NHDF [2] = experiment: Induction of cell cycle arrest in human HDF cells assessed as accumulation of cells at S phase at 1 micromol/L incubated for 72 hrs by propidium iodide staining based flow cytometry analysis (reference value: 3.6 %); type: toxicity; settings: 1 µM, dose 1 µmol/L
Procedure, shortened: (§1)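 Cells seeded in six-well plates at densities that keep them in log growth (HDF 120,000, 60,000 or 30,000; H460 100,000, 50,000 or 25,000 per well for 24, 48 or 72 h). Treated with 1 or 3 μmol/L. Floating and adherent cells collected, ethanol-fixed, permeabilized with Triton X-100 and stained with propidium iodide. DNA content read by flow cytometry as % singlet cells.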

NCI-H460 [3] = experiment: Induction of cell cycle arrest in human NCI-H460 cells assessed as accumulation of cells at G2-M phase at 3 micromol/L incubated for 72 hrs by propidium iodide staining based flow cytometry analysis (reference value: 18.2 %); type: functional; settings: dose 3 µmol/L
NCI-H460 [4] = experiment: Induction of apoptosis in human NCI-H460 cells assessed as PARP cleavage at 5 micromol/L incubated for 22 to 72 hrs by Western blotting analysis; type: functional, cell-based; settings: dose 5.0 µmol/L, time 22-72 hrs
Procedure, shortened: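 H460 cells seeded at 320,000 per well in six-well plates and given 5 μmol/L for 22, 30, 46, 55 and 72 h. Lysed in caspase assay buffer, run on 4–12% Bis-Tris gels and immunoblotted with an anti-PARP antibody that detects both the 116-kDa intact protein and the 85-kDa fragment.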

NHDF [5] = experiment: Induction of cell cycle arrest in human HDF cells assessed as accumulation of cells at G2-M phase at 3 micromol/L incubated for 72 hrs by propidium iodide staining based flow cytometry analysis (reference value: 8.2 %); type: toxicity; settings: 3 µM, dose 3 µmol/L; procedure, shortened: as §1
NHDF [6] = experiment: Induction of cell cycle arrest in human HDF cells assessed as accumulation of cells at S phase at 3 micromol/L incubated for 48 hrs by propidium iodide staining based flow cytometry analysis (reference value: 4.7 %); type: toxicity; settings: 3 µM, dose 3 µmol/L; procedure, shortened: as §1
[7] = Inhibition of CDK2/cyclin A (unknown origin); set-up: species or system Homo sapiens
NHDF [8] = experiment: Induction of cell cycle arrest in human HDF cells assessed as accumulation of cells at >4N phase at 1 micromol/L incubated for 48 hrs by propidium iodide staining based flow cytometry analysis (reference value: 3.0 %); type: toxicity; settings: 1 µM, dose 1 µmol/L; procedure, shortened: as §1
NHDF [9] = experiment: Induction of cell cycle arrest in human HDF cells assessed as accumulation of cells at Sub-2N phase at 3 micromol/L incubated for 24 hrs by propidium iodide staining based flow cytometry analysis (reference value: 0.2 %); type: toxicity; settings: 3 µM, dose 3 µmol/L; procedure, shortened: as §1
[10] = molecular target: Serine/threonine-protein kinase PLK1 (Homo sapiens, UniProt P53350); experiment: Inhibition of human PLK1 expressed in baculovirus infected in Trichoplusia ni cells using Biotin-Ahx-SFNDTLDFD as substrate in presence of ATP by TopCount scintillation proximity assay; set-up: species or system Trichoplusia ni cell
Sequence of Serine/threonine-protein kinase PLK1 (P53350 whole entry, the tested form may be a part): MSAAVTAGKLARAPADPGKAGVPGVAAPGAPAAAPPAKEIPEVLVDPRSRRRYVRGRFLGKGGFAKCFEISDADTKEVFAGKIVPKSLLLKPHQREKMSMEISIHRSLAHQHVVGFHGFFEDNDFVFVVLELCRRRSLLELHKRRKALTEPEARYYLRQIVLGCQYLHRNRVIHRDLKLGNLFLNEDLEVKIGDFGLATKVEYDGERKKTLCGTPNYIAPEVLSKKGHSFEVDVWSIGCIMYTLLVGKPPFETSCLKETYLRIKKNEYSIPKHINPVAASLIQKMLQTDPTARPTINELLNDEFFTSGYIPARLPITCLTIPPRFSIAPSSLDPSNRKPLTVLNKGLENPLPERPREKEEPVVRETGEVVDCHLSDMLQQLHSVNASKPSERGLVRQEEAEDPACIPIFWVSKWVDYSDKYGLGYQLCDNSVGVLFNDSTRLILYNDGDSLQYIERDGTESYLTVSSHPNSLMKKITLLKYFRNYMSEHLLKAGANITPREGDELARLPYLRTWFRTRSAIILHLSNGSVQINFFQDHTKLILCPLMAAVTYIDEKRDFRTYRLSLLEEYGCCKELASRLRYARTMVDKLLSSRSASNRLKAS
Procedure, shortened: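 Baculovirus-expressed PLK1 kinase domain (2 nmol/L) in 25 mmol/L HEPES pH 7.2, 15 mmol/L MgCl2, 1 μmol/L ATP plus [γ-33P]ATP, 1 μmol/L biotinylated peptide substrate, BSA and DTT; 1–1.5 h at 22°C. Stopped with EDTA/streptavidin SPA beads. Signal above EDTA background converted to percent inhibition versus DMSO-only wells.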

NCI-H460 [11] = experiment: Induction of cell cycle arrest in human NCI-H460 cells assessed as accumulation of cells at G1 phase at 3 micromol/L incubated for 72 hrs by propidium iodide staining based flow cytometry analysis (reference value: 58.2 %); type: functional; settings: dose 3 µmol/L, at 3 µM
NHDF [12] = experiment: Induction of cell cycle arrest in human HDF cells assessed as accumulation of cells at >4N phase at 3 micromol/L incubated for 72 hrs by propidium iodide staining based flow cytometry analysis (reference value: 1.4 %); type: toxicity; settings: 3 µM, dose 3 µmol/L; procedure, shortened: as §1
NCI-H460 [13] = experiment: Induction of cell cycle arrest in human NCI-H460 cells assessed as accumulation of cells at >4N phase at 1 micromol/L incubated for 72 hrs by propidium iodide staining based flow cytometry analysis (reference value: 0.9 %); type: functional; settings: dose 1 µmol/L, at 1 µM; procedure, shortened: as §1
NCI-H460 [14] = experiment: Induction of cell cycle arrest in human NCI-H460 cells assessed as accumulation of cells at S phase at 3 micromol/L incubated for 72 hrs by propidium iodide staining based flow cytometry analysis (reference value: 17.8 %); type: functional; settings: dose 3 µmol/L, at 3 µM
NHDF [15] = experiment: Induction of cell cycle arrest in human HDF cells assessed as accumulation of cells at Sub-2N phase at 3 micromol/L incubated for 48 hrs by propidium iodide staining based flow cytometry analysis (reference value: 0.5 %); type: toxicity; settings: 3 µM, dose 3 µmol/L; procedure, shortened: as §1
MES-SA = experiment: Antiproliferative activity against DX5 resistant human MES-SA cells assessed as inhibition of cell growth; type: functional, cell-based
Procedure, shortened: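 Cells grown 3 days in 96-well plates, seeded so vehicle controls stay in log growth (MES-SA/DX5 7,000, MES-SA 6,000, HDF 5,000 per well). Exposed to 3-fold dilutions, 30–0.00152 μmol/L, in medium with 5% FBS, 50 μg/mL gentamicin and 0.3% (v/v) DMSO. HDF medium was low-glucose DMEM; MES-SA lines used McCoy's 5A.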

NCI-H460 [16] = experiment: Induction of cell cycle arrest in human NCI-H460 cells assessed as accumulation of cells at Sub-2N phase at 3 micromol/L incubated for 48 hrs by propidium iodide staining based flow cytometry analysis (reference value: 2.5 %); type: functional; settings: dose 3 µmol/L, at 3 µM
NHDF [17] = experiment: Induction of cell cycle arrest in human HDF cells assessed as accumulation of cells at >4N phase at 3 micromol/L incubated for 48 hrs by propidium iodide staining based flow cytometry analysis (reference value: 3.0 %); type: toxicity; settings: 3 µM, dose 3 µmol/L; procedure, shortened: as §1
NCI-H460 [18] = experiment: Induction of cell cycle arrest in human NCI-H460 cells assessed as accumulation of cells at G1 phase at 1 micromol/L incubated for 48 hrs by propidium iodide staining based flow cytometry analysis (reference value: 50.9 %); type: functional; settings: dose 1 µmol/L, at 1 µM; procedure, shortened: as §1
NCI-H460 [19] = experiment: Induction of cell cycle arrest in human NCI-H460 cells assessed as accumulation of cells at Sub-2N phase at 3 micromol/L incubated for 24 hrs by propidium iodide staining based flow cytometry analysis (reference value: 4.0 %); type: functional; settings: dose 3 µmol/L, at 3 µM
NCI-H460 [20] = experiment: Induction of cell cycle arrest in human NCI-H460 cells assessed as accumulation of cells at >4N phase at 3 micromol/L incubated for 24 hrs by propidium iodide staining based flow cytometry analysis (reference value: 1.2 %); type: functional; settings: dose 3 µmol/L, at 3 µM; procedure, shortened: as §1
[21] = molecular target: Platelet-derived growth factor receptor beta (Homo sapiens, UniProt P09619); experiment: Inhibition of PDGFR1beta (unknown origin)
Sequence of Platelet-derived growth factor receptor beta (P09619 whole entry): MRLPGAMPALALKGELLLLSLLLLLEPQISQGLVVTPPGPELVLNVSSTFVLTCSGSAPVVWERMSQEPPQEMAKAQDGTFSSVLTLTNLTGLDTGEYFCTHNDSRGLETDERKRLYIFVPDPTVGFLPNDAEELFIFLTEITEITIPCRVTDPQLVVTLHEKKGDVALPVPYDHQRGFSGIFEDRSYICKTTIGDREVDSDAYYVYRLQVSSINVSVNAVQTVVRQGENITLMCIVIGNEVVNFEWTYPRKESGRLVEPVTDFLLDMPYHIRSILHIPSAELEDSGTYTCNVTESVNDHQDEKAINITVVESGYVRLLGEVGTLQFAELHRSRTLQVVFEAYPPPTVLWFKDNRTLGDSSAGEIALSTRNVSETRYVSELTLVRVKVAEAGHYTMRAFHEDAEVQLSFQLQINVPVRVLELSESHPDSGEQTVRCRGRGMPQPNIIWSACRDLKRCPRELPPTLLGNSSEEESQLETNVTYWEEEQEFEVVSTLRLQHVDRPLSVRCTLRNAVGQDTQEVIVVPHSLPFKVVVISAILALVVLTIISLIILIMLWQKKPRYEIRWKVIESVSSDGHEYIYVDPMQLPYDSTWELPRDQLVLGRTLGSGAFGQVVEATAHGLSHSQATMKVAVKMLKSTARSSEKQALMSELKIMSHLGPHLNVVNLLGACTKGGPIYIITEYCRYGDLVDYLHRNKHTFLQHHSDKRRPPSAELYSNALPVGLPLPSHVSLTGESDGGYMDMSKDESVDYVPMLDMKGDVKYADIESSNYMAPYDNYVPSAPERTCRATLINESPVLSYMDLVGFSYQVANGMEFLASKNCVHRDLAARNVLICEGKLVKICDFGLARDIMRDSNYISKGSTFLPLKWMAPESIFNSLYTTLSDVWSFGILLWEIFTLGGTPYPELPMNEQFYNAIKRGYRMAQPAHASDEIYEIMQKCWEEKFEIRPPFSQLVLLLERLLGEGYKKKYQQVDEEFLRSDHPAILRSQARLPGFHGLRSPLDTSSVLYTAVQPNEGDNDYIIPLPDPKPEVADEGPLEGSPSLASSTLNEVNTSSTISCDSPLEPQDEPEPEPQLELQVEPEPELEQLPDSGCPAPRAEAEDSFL

NHDF [22] = experiment: Induction of cell cycle arrest in human HDF cells assessed as accumulation of cells at Sub-2N phase at 1 micromol/L incubated for 48 hrs by propidium iodide staining based flow cytometry analysis (reference value: 0.5 %); type: toxicity; settings: 1 µM, dose 1 µmol/L; procedure, shortened: as §1
NCI-H460 [23] = experiment: Induction of cell cycle arrest in human NCI-H460 cells assessed as accumulation of cells at G2-M phase at 1 micromol/L incubated for 24 hrs by propidium iodide staining based flow cytometry analysis (reference value: 19.8 %); type: functional; settings: dose 1 µmol/L, at 1 µM

Sequence of Mitogen-activated protein kinase 14 (Q16539 whole entry): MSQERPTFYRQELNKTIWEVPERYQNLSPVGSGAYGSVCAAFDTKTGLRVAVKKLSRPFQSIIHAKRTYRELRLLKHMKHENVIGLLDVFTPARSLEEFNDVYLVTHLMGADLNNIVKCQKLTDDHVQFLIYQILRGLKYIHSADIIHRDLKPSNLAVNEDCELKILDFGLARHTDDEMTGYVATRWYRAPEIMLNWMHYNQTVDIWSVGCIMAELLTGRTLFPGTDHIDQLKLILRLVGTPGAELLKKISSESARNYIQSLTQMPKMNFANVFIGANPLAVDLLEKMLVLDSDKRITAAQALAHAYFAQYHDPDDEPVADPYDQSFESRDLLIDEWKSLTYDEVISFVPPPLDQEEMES

COc1cc2ncn(-c3cc(OCc4ccccc4C(F)(F)F)c(C(N)=O)s3)c2cc1OC [GW843682X]
IC50 [1]: > 10000 nM
Activity (NHDF [2]): 6.7%
Activity (NCI-H460 [3]): 4.7%
Activity (NCI-H460 [4]): Active
Activity (NHDF [5]): 52.7%
Activity (NHDF [6]): 5.9%
IC50 [7]: 7600 nM
Activity (NHDF [8]): 6.4%
Activity (NHDF [9]): 0.2%
IC50 [10]: 2.2 nM
Activity (NCI-H460 [11]): 3.7%
Activity (NHDF [12]): 19.1%
Activity (NCI-H460 [13]): 58.6%
Activity (NCI-H460 [14]): 3.6%
Activity (NHDF [15]): 2.3%
IC50 (MES-SA): 210 nM
Activity (NCI-H460 [16]): 20.3%
Activity (NHDF [17]): 11.2%
Activity (NCI-H460 [18]): 8.9%
Activity (NCI-H460 [19]): 24.1%
Activity (NCI-H460 [20]): 6.2%
IC50 [21]: 160 nM
Activity (NHDF [22]): 0.9%
Activity (NCI-H460 [23]): 33%
